Measured values as given in the RNAGym collection of RNA variant scans (doi:10.1126/science.aae0568).
This sample holds only a part of the variants without activity.

B1: tRNA (parent)
chain: GUUCCGUUGGCGUAAUGGUAACGCGUCUCCCUCCUAAGGAGAAGACUGCGGGUUCGAGUCCCGUACGGAACG

Variants of: B1
Assay: yeast fitness relative to wild type (ratio to wild type); higher = fitter; tRNA-Arg(CCU), competitive growth, 37 C, YPD
Outline: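 Variants of the tRNA-Arg(CCU) gene, chemically synthesised with a 3% per-site mutation rate at 69 sites, were placed at the native genomic locus in Saccharomyces cerevisiae. The pooled strains were competed in YPD at 37°C for 24 hours in six parallel replicates. Gene amplicons from the start population and from each end population were read by 100-nucleotide paired-end sequencing. Darwinian fitness relative to wild type came from changes in genotype frequencies; genotypes needed ≥ 100 starting reads, and estimates < 0.5 were set to 0.5.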

Row | Variant | yeast fitness
1 | C27U U59G G68C | 0.539
2 | U28A C49U U54G | ≤ 0.5
3 | U28C G58U A65G G67A | ≤ 0.5
4 | C27U G58C U64C | 0.73
5 | U28C G58A | 0.937
6 | C27U G51A U59A | 0.568
7 | U28C G41A A57U C66G | ≤ 0.5
8 | U28A A42G A57G | ≤ 0.5
9 | U28A C29U A45C | 0.522
10 | U28A C33G A43C G63A | 0.524
11 | U28A A43C A57C | 0.608
12 | U28A C34U U47C C60U | ≤ 0.5
13 | U28C C33A C49U C55G | ≤ 0.5
14 | C27U U47C C55U C62G A69U | ≤ 0.5
15 | U28A A40G G51C U54A G58C C66U | ≤ 0.5
16 | U28C A45U A70U | 0.773
17 | U28A A43C G48A A70C | 0.577
18 | U28G A36G A45G | 0.718
19 | U28C A37C A70C | ≤ 0.5
20 | U28C U59C G67A | 0.532
21 | U28A C31G U35C U47C C60U C61U | ≤ 0.5
22 | C27U C60U | 0.849
23 | C27U C60A | 0.552
24 | U28A A36G C66G | ≤ 0.5

Row | Variant | yeast fitness
25 | U28C C34G A40G A43G C46G G52A C55U C66U | 0.547
26 | U28A A65C | 0.675
27 | C27U G44C A65U | 0.691
28 | C27U U32C G41A C55A G63C | ≤ 0.5
29 | C27U U47A C61A A65G | ≤ 0.5
30 | C27U G51C U59C G63A | ≤ 0.5
31 | U28A C34A A40G C66A | ≤ 0.5
32 | U28C C29G A43U C49U U54G C66A | ≤ 0.5
33 | U28A C29A C46U C55G | ≤ 0.5
34 | U28A G38A | 0.772
35 | U28A G38C | 0.541
36 | C27U U32C A70C | 0.68
37 | C27U C55G | 0.675
38 | C27U G48A U59A | 0.684
39 | U28A A57G C60A | 0.569
40 | U28C U47C G58A | 1.07
41 | U28A G41A | 0.697
42 | C27U G51C C61G | ≤ 0.5
43 | C27U G39A G41A A69U | 0.674
44 | C27U G58C U59C A70G | ≤ 0.5
45 | U28C C66G | 0.72
46 | U28C C66U | 0.907
47 | U28C C31U G51A G63C | ≤ 0.5
48 | C27U C55U G56A A57C | 0.526

Row | Variant | yeast fitness
49 | C27U C62U A70C | 0.756
50 | U28C C34G A40G A43G C46G C55U C66U | ≤ 0.5
51 | U28C C55A C61U G68A A70G | ≤ 0.5
52 | U28C C29U A45C | 0.545
53 | U28A A70U | 0.738
54 | C27U U28A A40U | 0.671
55 | U28C A40C C66G | 0.733
56 | C27U C62A C66U | ≤ 0.5
57 | C27U G44C C62U | 0.733
58 | C27U G63C | 0.715
59 | U28C C33U G41A G52C | ≤ 0.5
60 | U28C C55U A57C | ≤ 0.5
61 | U28A C30G | 0.51
62 | U28A C30A | 0.759
63 | U28A A36G A37G | ≤ 0.5
64 | U28C G38A A40C A45G G48A U59A C62U | 0.542
65 | U28C U47C A70G | 0.743
66 | U28C U47C | 0.915
67 | U28A A36C A45G | ≤ 0.5
68 | U28C C30G A45C C49U | ≤ 0.5
69 | U28C U32C C60A | ≤ 0.5
70 | C27U G52C C60U | 0.521
71 | U28A U32A C55G | ≤ 0.5
72 | U28A G39C | 0.552

Row | Variant | yeast fitness
73 | U28A G56A | 0.796
74 | U28A G44A G50A A57G G63A | ≤ 0.5
75 | U28A C31U C34U | ≤ 0.5
76 | U28C C60U | 0.73
77 | U28C G48A | 0.866
78 | U28A C29G A57C G67A | ≤ 0.5
79 | C27U G51A U53A G63C | ≤ 0.5
80 | C27U U59A A65U | ≤ 0.5
81 | U28C C33U A37G G41A G52C | ≤ 0.5
82 | U28C C46A C62A U64A | ≤ 0.5
83 | U28A U32G A69U | ≤ 0.5
84 | U28A C31G U35C C60U C61U | ≤ 0.5
85 | U28A A40G A43U A65U C66U | ≤ 0.5
86 | U28A G58C G68C | ≤ 0.5
87 | U28C C29G C33A G68C | ≤ 0.5
88 | U28A C49A | 0.644
89 | U28A C49U | 0.804
90 | U28A C49G | 0.818
91 | C27U G41C U64C A70C | 0.675
92 | U28A A36U | 0.564
93 | U28A A36G | 0.73
94 | U28A A36G A57U A69U | ≤ 0.5
95 | U28C A36G | 0.989
96 | U28C G52A A69U | 0.592

Row | Variant | yeast fitness
97 | C27U U35C A37C A40U A43U | ≤ 0.5
98 | U28C C31A G41A G58C C66U | ≤ 0.5
99 | U28C A37C A40U G50A C60G | ≤ 0.5
100 | U28C U35C | 0.751
101 | U28A G52A A57U C60U A65G G68A | 0.59
102 | U28A G38A C55G | ≤ 0.5
103 | U28A G68U | 0.762
104 | U28A G68C | 0.707
105 | U28C G56A | 0.933
106 | C27U G51C C62G | ≤ 0.5
107 | U28C A37C A40U G63A A70C | ≤ 0.5
108 | U28G | 0.957
109 | U28A | 0.892
110 | U28C | 0.981
111 | C27U G48A C49U A70U | 0.752
112 | C27U U32C G41A A42U G44A C46U G58A C60U | ≤ 0.5
113 | U28A C29G C31U U54C | ≤ 0.5
114 | U28A C34U A45U C62A | ≤ 0.5
115 | U28C C30A C49U | ≤ 0.5
116 | U28C A40G G51C A65U | 0.545
117 | U28A C30U A40G U54G | ≤ 0.5
118 | U28C A37G | 0.724
119 | U28C A37C | 0.786
120 | C27U G39C C49U | ≤ 0.5

Row | Variant | yeast fitness
121 | U28A C34G G39C A57G C66U | ≤ 0.5
122 | C27U G44C G68A | 0.666
123 | C27U U35C A36G | 0.566
124 | C27U G56C C66U | ≤ 0.5
125 | U28A C31G U35A U47A U54A | ≤ 0.5
126 | C27U G39A C46U | 0.918
127 | C27U C66G G67C | ≤ 0.5
128 | U28C A42C U54G | ≤ 0.5
129 | C27U G44C U59G | ≤ 0.5
130 | C27U U32A C33A | 0.51
131 | C27U G51C C55A C66U | 0.53
132 | U28C A43C G44C C61A | 0.548
133 | U28A A37U | 0.73
134 | U28A C61G C62G | 0.533
135 | U28A C31G A42U C49G G67U | ≤ 0.5
136 | C27U G63A A65G | ≤ 0.5
137 | U28A C34U | 0.553
138 | U28A U32C | 0.833
139 | U28A U35C | 0.753
140 | U28A A40G G51C U54A G58C | 0.582
141 | U28C C33A A42C A45U G63C | ≤ 0.5
142 | C27U G44C | 1.03
143 | U28C A43C G44C | ≤ 0.5
144 | U28A A40C | 0.961

Row | Variant | yeast fitness
145 | U28C A57U | 0.823
146 | U28A U59A | 0.633
147 | U28A U59C | 0.647
148 | U28C C62U U64C | 0.7
149 | U28A U32G A65U | ≤ 0.5
150 | U28C A42U | 0.816
151 | C27U G67A | 1.02
152 | U28C G51A C55U C66G | 0.553
153 | C27U U47G C55G G58C | 0.67
154 | U28A A45C | 0.79
155 | U28C G39U C49A C55U | ≤ 0.5
156 | U28C C61A | 0.765
157 | U28C C61U | 0.874
158 | U28C C29A C31G C55A G58A | ≤ 0.5
159 | U28A U47C | 0.858
160 | U28A U47G | 0.535
161 | U28A C34G C49G | ≤ 0.5
162 | U28C C30G C49G | ≤ 0.5
163 | U28A G44A G50A A57G G68C | ≤ 0.5
164 | C27U U54C G67C | 0.54
165 | U28A C29G G51A G56A A69C | ≤ 0.5
166 | U28C G44C | 0.935
167 | C27U C60U C66U | 0.695
